From ChEMBL document CHEMBL1146313, “Design and synthesis of piperidine farnesyltransferase inhibitors with reduced glucuronidation potential” (Bioorg Med Chem, 2007)

experiment: Metabolic stability in mouse liver microsomes; assay type: ADME, Microsome
Summary of the method: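 Compound at 0.0010 mg/mL final was preincubated 5.0 min at 37 °C with mouse liver microsomes (1.0 mg/mL final, 100 mmol/L potassium phosphate, pH 7.4). Reaction was started with NADPH-generating system, NADPH system plus UDPGA (100 mmol/L), or UDPGA alone, then run 30 min at 37 °C. Quenched with acetonitrile internal standard and read by HPLC. Residual ratio is the 30-min concentration divided by the initial concentration.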

Structure (SMILES) | Stability
CCc1ccccc1[C@H]1CCN(Cc2cccnc2)[C@@H](c2ccc(O)c(NS(N)(=O)=O)c2)[C@@H]1[N+](=O)[O-] (racemic) | Stable

experiment: Inhibition of human FTase
Summary of the method: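 Human FTase (50 ng purified enzyme) with His6-K-Ras4B (1 µM) and [3H]farnesyl diphosphate (500 nM) in 50 mM Tris-HCl pH 7.7, 5 mM MgCl2, 5 µM ZnCl2, 2 mM DTT, 0.2% octyl-glucoside. Incubated 30 min at room temperature, stopped with SDS. Protein precipitated with cold trichloroacetic acid and filter-collected, then 3H counted. Percent inhibition calculated against DMSO vehicle control.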

Structure (SMILES) | IC50
Cn1cnc(CN2CC[C@@H](c3ccccc3Br)[C@H]([N+](=O)[O-])[C@H]2c2ccccc2)c1 (racemic) | > 500 nM
Cn1cncc1CN1CC[C@@H](c2ccccc2Br)[C@H]([N+](=O)[O-])[C@H]1c1ccccc1 (racemic) | 17 nM
CCc1ccccc1[C@@H]1CCN(Cc2cccnc2)[C@@H](c2ccccc2)[C@H]1C(=O)O (racemic) | > 500 nM
CCc1ccccc1[C@@H]1CCN(Cc2cccnc2)[C@@H](c2ccccc2)[C@H]1C(C)=O (racemic) | 42 nM
CCc1ccccc1[C@@H]1CCN(Cc2cccnc2)[C@@H](c2ccccc2)[C@H]1C(=O)OC (racemic) | 95 nM
O=[N+]([O-])[C@@H]1[C@@H](c2ccc(O)c(I)c2)N(Cc2cccnc2)CC[C@H]1c1ccccc1Br (racemic) | > 500 nM
O=[N+]([O-])[C@@H]1[C@@H](c2ccc(O)c(O)c2)N(Cc2cccnc2)CC[C@H]1c1ccccc1Br (racemic) | 3.7 nM
COc1cc([C@@H]2[C@@H]([N+](=O)[O-])[C@H](c3ccccc3Br)CCN2Cc2cccnc2)ccc1O (racemic) | 180 nM
CCc1ccccc1[C@@H]1CCN(Cc2cccnc2)[C@H](c2ccc(O)c(N)c2)[C@H]1[N+](=O)[O-] (racemic) | 46 nM
CCNc1cc([C@@H]2[C@@H]([N+](=O)[O-])[C@H](c3ccccc3Br)CCN2Cc2cccnc2)ccc1O (racemic) | 50 nM
CC(=O)Nc1cc([C@H]2[C@H]([N+](=O)[O-])[C@@H](c3ccccc3Br)CCN2Cc2cccnc2)ccc1O (racemic) | 27 nM
COC(=O)Nc1cc([C@H]2[C@H]([N+](=O)[O-])[C@@H](c3ccccc3Br)CCN2Cc2cccnc2)ccc1O (racemic) | 14 nM
CCc1ccccc1[C@H]1CCN(Cc2cccnc2)[C@@H](c2ccc(O)c(NS(C)(=O)=O)c2)[C@@H]1[N+](=O)[O-] (racemic) | 4.6 nM
CCS(=O)(=O)Nc1cc([C@H]2[C@H]([N+](=O)[O-])[C@@H](c3ccccc3Br)CCN2Cc2cccnc2)ccc1O (racemic) | 5.9 nM
NS(=O)(=O)Nc1cc([C@H]2[C@H]([N+](=O)[O-])[C@@H](c3ccccc3Br)CCN2Cc2cccnc2)ccc1O (racemic) | 3 nM
Cc1ccc(S(=O)(=O)Nc2cc([C@H]3[C@H]([N+](=O)[O-])[C@@H](c4ccccc4Br)CCN3Cc3cccnc3)ccc2O)cc1 (racemic) | 270 nM
CCc1ccccc1[C@H]1CCN(Cc2cccnc2)[C@@H](c2ccc(O)c(NS(N)(=O)=O)c2)[C@@H]1[N+](=O)[O-] (racemic) | 4.5 nM
COc1ccc([C@@H]2[C@@H]([N+](=O)[O-])[C@H](c3ccccc3Br)CCN2Cc2cccnc2)cc1 (racemic) | > 500 nM
O=[N+]([O-])[C@@H]1[C@@H](c2ccccc2)N(Cc2cccnc2)CC[C@H]1c1ccccc1Br (racemic) | 16 nM
O=[N+]([O-])[C@@H]1[C@@H](c2ccsc2)N(Cc2cccnc2)CC[C@H]1c1ccccc1Br (racemic) | 36 nM

Structure (SMILES) | IC50
CCc1ccccc1[C@@H]1CCN(Cc2cccnc2)[C@H](c2ccc(O)c(NCc3ccncc3)c2)[C@H]1[N+](=O)[O-] (racemic) | 12 nM
O=[N+]([O-])[C@H]1[C@H](c2ccccc2Br)CCN(Cc2cccnc2)[C@H]1c1ccccn1 (racemic) | 25 nM
O=[N+]([O-])[C@@H]1[C@@H](c2cccnc2)N(Cc2cccnc2)CC[C@H]1c1ccccc1Br (racemic) | > 500 nM
CS(=O)(=O)Nc1cc([C@H]2[C@H]([N+](=O)[O-])[C@@H](c3ccccc3Br)CCN2Cc2cccnc2)ccc1O (racemic) | 4.3 nM
NC(=O)Nc1cc([C@H]2[C@H]([N+](=O)[O-])[C@@H](c3ccccc3Br)CCN2Cc2cccnc2)ccc1O (racemic) | 15 nM
Nc1cc([C@@H]2[C@@H]([N+](=O)[O-])[C@H](c3ccccc3Br)CCN2Cc2cccnc2)ccc1O (racemic) | 13 nM
CC(C)Nc1cc([C@@H]2[C@@H]([N+](=O)[O-])[C@H](c3ccccc3Br)CCN2Cc2cccnc2)ccc1O (racemic) | 98 nM
CCc1ccccc1[C@H]1CCN(Cc2cccnc2)[C@@H](c2ccc(O)c(NC(N)=O)c2)[C@@H]1[N+](=O)[O-] (racemic) | 6.2 nM
CCc1ccccc1[C@@H]1CCN(Cc2cccnc2)[C@H](c2ccc(O)c(NCc3ccccc3)c2)[C@H]1[N+](=O)[O-] (racemic) | 121 nM
CCc1ccccc1[C@@H]1CCN(Cc2cccnc2)[C@H](c2ccc(O)c(NCc3ccccn3)c2)[C@H]1[N+](=O)[O-] (racemic) | 23 nM
CCc1ccccc1[C@@H]1CCN(Cc2cccnc2)[C@H](c2ccc(O)c(NCc3cccnc3)c2)[C@H]1[N+](=O)[O-] (racemic) | 24 nM
O=[N+]([O-])[C@@H]1[C@@H](c2ccc(O)cc2)N(Cc2cccnc2)CC[C@H]1c1ccccc1Br (racemic) | 5.4 nM
O=[N+]([O-])c1cc([C@@H]2[C@@H]([N+](=O)[O-])[C@H](c3ccccc3Br)CCN2Cc2cccnc2)ccc1O (racemic) | > 500 nM
CCc1ccccc1[C@@H]1CCN(Cc2cccnc2)[C@@H](c2ccccc2)[C@H]1C(=O)NC (racemic) | > 500 nM
O=[N+]([O-])[C@@H]1[C@@H](c2ccc3[nH]cnc3c2)N(Cc2cccnc2)CC[C@H]1c1ccccc1Br (racemic) | > 500 nM
CCc1ccccc1[C@@H]1CCN(Cc2cccnc2)[C@@H](c2ccccc2)[C@H]1CO (racemic) | > 500 nM
C=CCOC(=O)[C@H]1[C@H](c2ccccc2CC)CCN(Cc2cccnc2)[C@H]1c1ccccc1 (racemic) | > 500 nM
O=[N+]([O-])[C@@H]1[C@@H](c2ccccc2)N(Cc2cnc[nH]2)CC[C@H]1c1ccccc1Br (racemic) | > 500 nM
N#Cc1ccc(Cn2cncc2CN2CC[C@@H](c3ccccc3Br)[C@H]([N+](=O)[O-])[C@H]2c2ccccc2)cc1 (racemic) | 44 nM
